Data reported in paper PMC9673813 (International Journal of Nanomedicine, 2022).
Converted amounts (≈) assume the structure as drawn. Read-outs that look alike come from different tables or passages of the source.

How the values were obtained:
[1] = test system: breast cancer cell line MCF-7; assay: In vitro cytotoxicity assay; assay type: cell-based; conditions: Homo sapiens
Summary of the method: (§1)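 Cells grown in high-glucose DMEM with 10% FBS and 1% penicillin/streptomycin at 37°C, 5% CO2. Log-phase cells trypsinized, seeded at 5×10³/well, grown 24 h. Test formulations and blank nanoparticles added at 5, 10, 20, 40, 80 ug/mL for 24, 48, 72 or 96 h. MTT (5 mg/mL stock) added for 3–4 h, formazan dissolved in DMSO, A490 read. Inhibition rate calculated from blank-, control- and test-well OD. Dose–effect curves plotted; n=3.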

[2] = In vivo cumulative toxicity; parameters: species or system BALB/c mice
[3] = In vitro release investigation; assay type: physicochemical
Summary of the method: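 Test formulation (1 mL, 200 ug/mL) was placed in a dialysis bag (8000–14,000 Da) in 200 mL PBS with 0.2% Tween-80, at 37 °C and 120 r/min. 3 mL of medium was withdrawn and replaced at 0.25–168 h. Samples were centrifuged at 8000 r/min for 10 min, and supernatant was analysed by HPLC for cumulative release. Data were fitted to zero-order, first-order and Higuchi models, with r² calculated; n=3.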

In vivo acute toxicity = assay: In vivo acute toxicity; parameters: species or system BALB/c mice; conditions: single i.p. 40 mg/kg
Summary of the method: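 Female BALB/c mice, 7 weeks, 20 ± 3 g, n=10/group, received a single intraperitoneal 40 mg/kg dose; saline control at equal volume. Status and deaths were recorded daily, and survival was followed over 10 days. Heart, liver and kidney from three randomly selected mice per group were H&E-stained for pathology.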

[4] = test system: normal hepatocyte cell line L02; assay: In vitro cytotoxicity assay; assay type: cell-based
Summary of the method: as §1

[5] = Pharmacokinetics in SD rats; assay type: in vivo; conditions: 10 mg/kg
Summary of the method: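 SD rats (n=5/group) were injected with 10 mg/kg. Blood (0.3 mL) was collected at 0.08–120 h into heparin tubes and centrifuged. Plasma (100 μL) was extracted with methanol:ethyl acetate 10:90 and analysed by HPLC: C18 column, acetonitrile–phosphate water pH 4.0 65:35, 0.8 mL/min, 30 °C, 227 nm. Results are mean ± SEM.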

MCF-7 tumor = assay: In vivo antitumor assessment in MCF-7 tumor-bearing nude mice; parameters: species or system BALB/c nude mice
Summary of the method: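 Female BALB/c nude mice, 4 weeks old, were inoculated in the left armpit with 0.1 mL MCF-7 suspension (3 × 10⁷ cells/mL). Dosing started at ~100 mm³ (n=10/group; saline control): 10 mg/kg intraperitoneally every 3 days for 20 days. Body weight and tumor volume (V = π/6·AB²) were measured every 3 days, and deaths tallied every 5 days. Tumors were weighed on day 20; IR = 1 − drug/control tumor weight. Procedures were blinded.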

## CC(=O)O[C@H]1C(=O)[C@@]2(C)[C@H]([C@H](OC(=O)c3ccccc3)[C@]3(O)C[C@H](OC(=O)[C@H](O)[C@@H](NC(=O)c4ccccc4)c4ccccc4)C(C)=C1C3(C)C)[C@]1(OC(C)=O)CO[C@@H]1C[C@@H]2O [PTX, Paclitaxel]
[1]; MCF7, 24 h, read-out: IC50 24 h
  IC50: > 80 µg/mL
[1]; MCF7, 48 h, read-out: IC50 48 h
  IC50: 64.3 ± 5.73 µg/mL (≈ 75.3 µM)
[1]; MCF7, 72 h, read-out: IC50 72h
  IC50: 26.2 ± 2.68 µg/mL (≈ 30.7 µM)
[1]; MCF7, 96 h, read-out: IC50 96h
  IC50: 12.7 ± 0.97 µg/mL (≈ 14.8 µM)
[2]; 10 mg/kg i.p. every three days for 60 days
  pathology of heart, liver and kidney tissues (H&E), cumulative toxicity: Some damage to cells and muscle fibers
[2]; 10 mg/kg i.p. every three days for 60 days, n=10
  mouse deaths within 60 days / throughout the experiment, cumulative toxicity: all mice in this group died
[2]; 10 mg/kg i.p. every three days, n=10
  mouse deaths within seven days, cumulative toxicity: three mice died
[3]
  release model that the in vitro release behavior accords with: first-order model
[3]; PBS with 0.2% Tween-80, 37 °C, 24 h
  cumulative release rate at 24 h: over 60%
[3]; rate constant of release
  First-Order Equation k1: 0.0711
  Higuchi's Equation kh: 7.2999
  Zero Order Equation k0: 0.5097
In vivo acute toxicity
  pathology of heart, liver and kidney tissues (H&E), acute toxicity: severe necrosis
In vivo acute toxicity; n=10
  mouse deaths in acute toxicity trial: 10 mice all died within 5 h
[4]; 24 h, read-out: IC50 24 h
  IC50: > 80 µg/mL
[4]; 48 h, read-out: IC50 48 h
  IC50: > 80 µg/mL
[4]; 72 h, read-out: IC50 72h
  IC50: 36.9 ± 3.18 µg/mL (≈ 43.2 µM)
[4]; 96 h, read-out: IC50 96h
  IC50: 17.3 ± 0.83 µg/mL (≈ 20.3 µM)
[4]; 96 h, read-out: inhibitory rate on cell growth higher than PTX-SLN@CUD
  inhibition at 10 µg/mL: 40.1%
[5]; SD rats, intravenous injection, sampling to 120 h
  time up to which plasma PTX concentration stayed detectable: 12 h
[5]; SD, rat, plasma, iv
  AUC(0-t): 2380 ± 276 ng·h/mL
  MRT last: 4.94 ± 0.653 h
  Tmax: 0.25 ± 0.02 h
  Vd: 54.5 ± 8.53 L/kg
  clearance: 57.2 mL/min/kg
  half-life: 11 ± 0.773 h
MCF-7 tumor; 10 mg/kg i.p. every three days, 20 days
  deaths / survival of tumor-bearing nude mice during the test: death of three nude mice
MCF-7 tumor; 10 mg/kg i.p. every three days, day 20
  tumor volume at 20 days / end of trial: 1000 mm^3
MCF-7 tumor; 10 mg/kg i.p. every three days, day 20, by tumor weight
  tumor inhibition rate: 32.93%
MCF-7 tumor; 10 mg/kg, 20 days versus beginning
  change of average body weight of nude mice: significant decrease
MCF-7 tumor; 10 mg/kg, after 20 days
  cancer cell necrosis (H&E staining of tumors): 25%
